Results as given in ChEMBL document CHEMBL1123293, “Potent vasopressin antagonists lacking the proline residue at position 7” (J Med Chem, 1986).

Key:
[1] = molecular target: Vasopressin V2 receptor (Sus scrofa) (UniProt P32307); test: Affinity for vasopressin V2-receptor of porcine renal medullary membrane; type: tissue-based; conditions: Renal medulla
Method in brief: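 Porcine renal medullary membrane preparation; displacement of [³H]LVP binding. K_bind calculated from the IC50 by the competitive-inhibition relation Kb = IC50/(1 + L/K_D), with K_D taken as the dissociation constant of [³H]LVP.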

Rattus norvegicus = test: Dose required to decrease urine osmolality in rats from the hydropenic levels (~1500 mOsm/kg of H20) 300 mOsm/kg H20; type: functional
Method in brief: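 Male rats were deprived of food and water overnight to give a stable hydropenic state (urine osmolality ~1500 mOsm/kg H₂O). Rats were kept in metabolism cages, four per cage, and given vehicle or one of four doses. Urine volume and osmolality were measured. ED (µg/kg) to lower Uosm to 300 mOsm/kg H₂O was averaged from one to three dose-response curves per peptide.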

Vasopressin V2 receptor = Vasopressin V2 receptor (Sus scrofa, UniProt P32307); test: Inhibition of LVP stimulated adenylate cyclase activity in pig kidney medullary membrane; type: functional, cell membranes
Vasopressin V2 receptor, sequence (P32307 whole entry): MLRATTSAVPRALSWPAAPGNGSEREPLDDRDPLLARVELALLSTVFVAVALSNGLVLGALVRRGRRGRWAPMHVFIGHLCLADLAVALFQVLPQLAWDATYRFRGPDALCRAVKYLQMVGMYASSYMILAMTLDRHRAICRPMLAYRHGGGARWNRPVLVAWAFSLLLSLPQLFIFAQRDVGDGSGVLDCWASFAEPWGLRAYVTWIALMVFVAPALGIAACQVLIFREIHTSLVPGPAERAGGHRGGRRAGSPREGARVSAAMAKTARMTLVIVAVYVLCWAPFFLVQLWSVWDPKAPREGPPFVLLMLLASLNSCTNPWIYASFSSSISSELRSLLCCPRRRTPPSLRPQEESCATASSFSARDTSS
Method in brief: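 LVP-stimulated adenylate cyclase in pig kidney medullary membranes. The inhibition constant K_i was derived from the competitive-inhibition equation. Values are the mean of triplicate determinations.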

Vasopressin V2 receptor (Sus scrofa), sequence (P32307 whole entry): as above

SMILES | K bind [1] [nM] | also measured
CCOc1ccc(C[C@@H]2NC(=O)CC3(CCCCC3)SSC[C@H](C(=O)N3CCC[C@H]3C(=O)N[C@@H](CCCN=C(N)N)C(N)=O)NC(=O)[C@@H](CC(N)=O)NC(=O)[C@H](C(C)C)NC(=O)[C@@H](Cc3ccccc3)NC2=O)cc1 | 12 | 
CCOc1ccc(C[C@@H]2NC(=O)CC3(CCCCC3)SSC[C@H](C(=O)N[C@H](CCCN=C(N)N)C(N)=O)NC(=O)[C@@H](CCN)NC(=O)[C@H](C(C)C)NC(=O)[C@@H](Cc3ccccc3)NC2=O)cc1 | 4.4 | 
CCOc1ccc(C[C@H]2NC(=O)CC3(CCCCC3)SSC[C@@H](C(=O)N3CCC[C@H]3C(=O)N[C@@H](CCCN=C(N)N)C(N)=O)NC(=O)[C@H](CC(N)=O)NC(=O)[C@H](C(C)C)NC(=O)[C@H](Cc3ccccc3)NC2=O)cc1 |  | ED300 (Rattus norvegicus): 9 µg/kg
CCOc1ccc(C[C@@H]2NC(=O)CC3(CCCCC3)SSC[C@H](C(=O)N[C@@H](CCCCN)C(N)=O)NC(=O)[C@@H](CCN)NC(=O)[C@H](C(C)C)NC(=O)[C@@H](Cc3ccccc3)NC2=O)cc1 | 26 | 
CCOc1ccc(C[C@H]2NC(=O)CC3(CCCCC3)SSC[C@@H](C(=O)N[C@@H](CCCNC(=N)N)C(N)=O)NC(=O)[C@H](CCN)NC(=O)[C@H](C(C)C)NC(=O)[C@H](Cc3ccccc3)NC2=O)cc1 |  | Ki (Vasopressin V2 receptor): 2.5 nM
CCOc1ccc(C[C@@H]2NC(=O)CC3(CCCCC3)SSC[C@H](C(=O)N3CCC[C@H]3C(=O)N[C@@H](CCCN=C(N)N)C(=O)NCC(N)=O)NC(=O)[C@@H](CC(N)=O)NC(=O)[C@H](C(C)C)NC(=O)[C@@H](Cc3ccccc3)NC2=O)cc1 | 12 | 
CCOc1ccc(C[C@H]2NC(=O)CC3(CCCCC3)SSC[C@@H](C(=O)N3CCC[C@H]3C(=O)N[C@@H](CCCN=C(N)N)C(=O)NCC(N)=O)NC(=O)[C@H](CC(N)=O)NC(=O)[C@H](C(C)C)NC(=O)[C@H](Cc3ccccc3)NC2=O)cc1 |  | ED300 (Rattus norvegicus): 11 µg/kg
